Bioassay records from PubChem.
Rows were chosen to be rich in hits. Some 2.3% of all compounds tested hit in one or more screens of this group.
MC4R antag cAMP: human MC4R antagonism in cAMP assay; MC4R-expressing cells, MTII-stimulated cAMP, LANCE TR-FRET; inhibition, % at 6.5 µM; 360,000 compounds, 0.48% hits;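 active means inhibition above its plate's cutoff, the mean of tested wells on that plate plus 3 SD, cut at about 29% in these data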;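 further: 0% = Melanotan II alone and 100% = Melanotan II plus saturating MCL0020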
Target sequence (P32245 whole entry, looked up): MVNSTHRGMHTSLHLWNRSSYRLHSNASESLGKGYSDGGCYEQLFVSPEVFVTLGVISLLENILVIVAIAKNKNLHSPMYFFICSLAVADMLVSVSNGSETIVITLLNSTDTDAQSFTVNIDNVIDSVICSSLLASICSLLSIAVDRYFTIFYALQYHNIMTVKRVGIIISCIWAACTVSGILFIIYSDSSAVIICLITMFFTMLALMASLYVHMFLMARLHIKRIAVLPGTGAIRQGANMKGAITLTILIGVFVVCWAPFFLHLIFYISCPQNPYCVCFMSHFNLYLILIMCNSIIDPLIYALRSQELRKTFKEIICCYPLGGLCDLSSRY
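Material: U2OS-MC4R stable cell line | Reagent: Melanotan II challenge after compound preincubation | Doses: One concentration, 6.5 µM nominal | Incubation: 30-min compound preincubation, 1-h Melanotan II challenge, 1-h detection, room temperature | Signal: TR-FRET cAMP assay | Replicates: One well per compound, no replicates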
MsrA inhibitor: bovine MsrA inhibition. purified bovine MsrA, absorbance read-out. AID 651718. 360,000 compounds, 0.75% hits. inhibition, % at 15.5 µM; in the data active means inhibition above about 4.5%;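 further: 0% = vehicle wells with enzyme and 100% = reference inhibitor wells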
MC4R barr agon: human MC4R agonism via beta-arrestin; activation, % at 8.9 µM; AID 540308; 360,000 compounds, 0.98% hits; P32245; U2OS MC4R beta-arrestin complementation, luminescence; percent of melanotan II response, DMSO zero;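 active means activation above a per-plate cutoff, the mean activation of sample wells on that plate plus 3 SD, cut at about 8% in these data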
MsrA act: bovine methionine sulfoxide reductase A activation | 360,000 compounds, 0.3% hits | AID 602163 | activation, % at 10.6 µM | purified bovine MsrA, absorbance read-out; in the data active means activation above about 7.5%;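 further: 0% = vehicle and 100% = reference activator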
cAMP nonselect: U2OS forskolin cAMP inhibition counter-screen; shares compounds with MC4R antag cAMP; parental U2OS, LANCE TR-FRET; inhibition, % at 6.5 µM; 1,600 compounds, 26% hits;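 active means mean inhibition over triplicates above the low-control well mean plus 3 SD, set per campaign, cut at about 13% in these data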;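 further: signal is single emission at 671 nm which falls as cellular cAMP rises; 0% = forskolin-stimulated wells and 100% = buffer without forskolin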
MC4R antag conf: human MC4R cAMP antagonism confirmation | shares compounds with MC4R antag cAMP | MC4R-expressing cells, MTII-stimulated cAMP, TR-FRET | inhibition, % at 6.5 µM | 1,600 compounds, 27% hits; in the data active means inhibition above about 29%;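 further: 0% = agonist stimulated wells alone and 100% = agonist stimulated wells plus saturating reference antagonist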
MC4R barr ag: human MC4R beta-arrestin agonism confirmation; activation, % at 8.9 µM; shares compounds with MC4R barr agon; 2,400 compounds, 31% hits; U2OS MC4R beta-arrestin recruitment, luminescence; scaled DMSO 0%, Melanotan II 100%;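 active means mean activation across replicates above the hit cutoff set in the earlier primary screen, cut at about 8% in these data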
MOR-DOR barr ag: OPRM1-OPRD1 heterodimer agonism counter-screen | 2,400 compounds, 5.8% hits | shares compounds with MC4R barr agon | activation, % at 9.2 µM | U2OS PathHunter beta-arrestin, beta-gal luminescence; percent of deltorphin B response, DMSO zero | AID 602194;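 active means mean activation across replicates exceeds the hit threshold derived in the earlier primary screen, cut at about 18% in these data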;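 further: 100% = deltorphin B at 0.9 µM final and 0% = DMSO alone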
* marks the source's active call; other numbers are inactive results; · = not tested or not shown; ! = repeats disagree.

SMILES	MC4R antag cAMP	MsrA inhibitor	MC4R barr agon	MsrA act	cAMP nonselect	MC4R antag conf	MC4R barr ag	MOR-DOR barr ag
Cc1ccc(NC(=O)/C(C#N)=C/c2cccs2)c(C)c1	5	1	1	2	·	·	·	·
CC(O)CC(=O)OC[C@]12CC[C@H]3[C@@](C)(CC[C@H]4C(C)(C)CCC[C@]34C)[C@@H]1CC(C1=CC(=O)OC1O)O2 (stereo partly drawn)	33*	1	16*	-2	0	23	24*	16
Cc1ccc(N2CC(NS(=O)(=O)c3cc(F)ccc3F)CC2=O)cc1C (stereo not drawn)	5	0	0	-5	·	·	·	·
COc1ccc(C(=O)COC(=O)C2CCCN2C(=O)C23CC4CC(CC(C4)C2)C3)cc1 (stereo not drawn)	2	0	-1	-3	·	·	·	·
COc1ccc2[nH]c(C(=O)Nc3ccc(F)cc3Br)cc2c1	29*	0	26*	-11	21*	20	1	5
COc1ccc(-c2nc(CS(=O)(=O)CC(=O)NCc3ccc4c(c3)OCO4)c(C)o2)cc1	5	-1	4	-14	·	·	·	·
CC(=O)NC(Cc1ccc(F)c(F)c1)C(=O)NC1CCN(S(=O)(=O)c2ccc(C)cc2)CC1 (stereo not drawn)	7	0	1	-1	·	·	·	·
Clc1ccc(-c2nnc3n2CCCCS3)cc1	35*	0	1	2	-2	-7	·	·
Nc1c(S(=O)(=O)c2ccccc2)c2nc3ccccc3nc2n1/N=C/c1cccc(O)c1	35*	0	17*	-3	2	13	10*	8
COc1ccc(-c2oc3ccc(N4CCOCC4)cc3c2C#CC2(O)CCCCC2)cc1	33*	2	19*	-2	6	20	15*	5
CC(=O)n1cc(N(C(=O)CCl)c2ccc(Cl)cc2)c2ccccc21	42*	·	13*	-4	-17	52*	6	51*
CCOC(=O)c1cc(-c2csc(N/N=C/c3ccccc3Cl)n2)on1	40*	1	22*	-2	14*	71*	13*	5
CC1CCCC(NC(=O)COC(=O)COc2ccc(C#N)cc2)C1C (stereo not drawn)	36*	0	1	-1	10	14	·	·
Cc1cc(C)c(C#N)c(SCC(=O)Nc2cccc(S(=O)(=O)N3CCCC3)c2)n1	32*	1	10.0*	-4	45*	82*	-1	4
COc1cc(-c2[nH]ncc2CN2CCCC2c2nonc2C)cc(OC)c1OC (stereo not drawn)	7	-1	-1	-4	·	·	·	·
COc1ccccc1C(=O)Nc1ccc(NC(=O)C2CCCCC2)nc1	31*	0	1	-1	3	13	·	·
O=C(O/N=C1/CCCc2occc21)c1ccccc1	1	-1	0	-6	·	·	·	·
COc1ccccc1/C=N/NC(=O)c1cccc(NC(=O)c2ccccc2Cl)c1	1	2	5	-15	·	·	·	·
O=C(CNC(=O)/C(=C\c1ccc(Br)cc1)NC(=O)c1ccccc1)OCc1ccccc1	40*	2	-3	-2	19*	48*	·	·
CCCCCCCCCCCCCCCC[n+]1cccc(C(=O)N(CC)CC)c1	29*!	-1	13*	-4	7	50*	23*	4
NC(c1ccccc1)c1csc(Nc2ccc(C(=O)c3ccccc3)cc2)n1 (stereo not drawn)	6	0	2	-1	·	·	·	·
COc1ccc(C(=O)NC(=S)Nc2ccc(Cl)c(C(=O)O)c2)cc1	30*	1	0	-2	-5	-18	·	·
Oc1ccc(-c2n[nH]c(C(F)(F)F)c2-c2ccccc2)c(O)c1	30*	2	3	-1	4	-3	·	·
CCCCNc1c(-c2cccc(-c3cc(C(C)=O)cs3)c2)nc2cc(C)ccn12	36*	2	11*	-16	1	9	9.5*	6
COc1ccc(C(=O)Nc2ccc(NC(=O)C3CCCCC3)nc2)cc1	8	-1	-1	-3	·	·	·	·
SMILES	MC4R antag cAMP	MsrA inhibitor	MC4R barr agon	MsrA act	cAMP nonselect	MC4R antag conf	MC4R barr ag	MOR-DOR barr ag
COc1ccc(C(=O)Nc2ccnn2C2CCN(Cc3ccc4nonc4c3)CC2)cc1	13	1	2	0	·	·	·	·
N#C/C(=C/c1ccc(-c2ccc(S(N)(=O)=O)cc2)o1)c1nc2ccccc2s1	17	2	-2	-7	·	·	·	·
Nc1cccc(-c2nc3ccc(N)cc3s2)c1	16	2	-1	1	·	·	·	·
Cc1cccc(C)c1-n1cccc1/C=C1\SC(=S)N(c2cccc(C(=O)O)c2)C1=O	37*	1	20*	-3	-3	-14	20*	2
CC(=O)c1cccc(NC(=S)NC(=O)c2ccccc2Cl)c1	30*	1	-1	-3	2	7	·	·
Cc1ccc(-n2ccc(-c3nn(-c4ccccc4)ccc3=O)n2)cc1	-18	2	-5	-5	·	·	·	·
CCOC(=O)c1ccccc1Nc1cn(C(C)=O)c2ccccc12	-21	2	2	-3	·	·	·	·
CC(C)Cn1c2c(c(O)c(C(=O)Nc3ncccc3O)c1=O)CCCC2	-5	0	2	-2	·	·	·	·
O=C1NC(=Nc2ccccc2Cl)S/C1=C\c1cccc([N+](=O)[O-])c1	22	1	0	-5	·	·	·	·
COc1ccc(Br)cc1/C=C/C(=O)NC(=S)Nc1ccc(Cl)c(C(=O)O)c1	30*	0	-3	-3	1	0	·	·
CCC1=NN(S(=O)(=O)c2ccc(C)cc2)C(O)(C(F)(F)F)C1 (stereo not drawn)	29*	-1	1	-2	-2	-7	·	·
Cc1ccc2nc(C)c(C(=O)N/N=C/c3cccs3)n2c1	-10	3	0	-7	·	·	·	·
C=CCn1c(=NC(=O)c2sc3ccccc3c2Cl)sc2cc(S(N)(=O)=O)ccc21	33*	·	16*	1	4	20	8	2
O=C(NC(=S)Nc1nc(-c2ccc([N+](=O)[O-])cc2)cs1)c1ccco1	-1	0	0	4	·	·	·	·
Cc1nc(Cc2nnc(SCC(=O)N3CCN(c4ccc(F)cc4)CC3)o2)cs1	10	-1	-3	6	·	·	·	·
COc1ccc(Nc2nc3c(C)cccc3cc2C#N)cc1	-3	4	3	-12	·	·	·	·
CC1=NNC(=O)/C1=C\c1cn(-c2ccccc2)nc1-c1ccc(Cl)cc1	31*	-1	17*	-8	2	14	33*	6
CC(C)(CNC(=O)c1ccc([N+](=O)[O-])c(Cl)c1)CNC(=O)c1ccc([N+](=O)[O-])c(Cl)c1	31*	1	-2	-6	9	44*	·	·
